Experiments:
Assay type in all cases: functional
HOP-62 = assay: Cytotoxicity against human HOP62 cells after 48 hrs by SRB assay; conditions: HOP-62, 48 h; for CC50: read-out: LC50 (the source's name)
Method in brief: (§1)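 NCI-60 five-dose screen at 10−8 to 10−4 M. Cells were plated at 5,000–40,000/well in RPMI 1640 with 5% FBS and 2 mM L-glutamine, then preincubated 24 h, and time-zero plates were TCA-fixed. Compound was added from DMSO stocks and exposed 48 h at 37 °C. Cells were TCA-fixed, SRB-stained, and read at 515 nm. LC50 is the concentration halving the cell population through cell death.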

SNB-19 = assay: Cytotoxicity against human SNB19 cells after 48 hrs by SRB assay; conditions: SNB-19, 48 h; method in brief: as §1
[1] = Cytotoxicity against rat 9LSF cells at 10 uM after 48 hrs by colony formation assay relative to DMAPT
Method in brief: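 9L-SF rat gliosarcoma cells in DMEM/F12 with 10% iron-supplemented calf serum were treated at 50% confluence for 48 h (0.3-20 μM; DMSO <0.1%, DMAPT in saline). Cells were rinsed, trypsinized, counted and seeded for colonies, with irradiated feeders when seeding was below 2,000 cells/cm2. Survival was normalized to control plating efficiency and compared with DMAPT at 10 μM. Treatments in triplicate.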

Structure (SMILES) | GI50 (HOP-62) [µM] | CC50 (HOP-62) [µM] | GI50 (SNB-19) [µM] | CC50 (SNB-19; read-out: LC50 (the source's name)) [µM] | fold change (FC) [1]
C=C1C(=O)O[C@H]2[C@H]1CC/C(COC(=O)NCCCCNC(=O)OC/C1=C/CC[C@@]3(C)O[C@H]3[C@H]3OC(=O)C(=C)[C@@H]3CC1)=C\CC[C@@]1(C)O[C@@H]21 | 3.84 | 46.1 |  |  | 
C=C1C(=O)O[C@H]2[C@H]1CC/C(COC(=O)NCCCCCNC(=O)OC/C1=C/CC[C@@]3(C)O[C@H]3[C@H]3OC(=O)C(=C)[C@@H]3CC1)=C\CC[C@@]1(C)O[C@@H]21 |  |  | 3.97 | 92.5 | 
C=C1C(=O)O[C@H]2[C@H]1CC/C(COC(=O)NCCCCCCCCNC(=O)OC/C1=C/CC[C@@]3(C)O[C@H]3[C@H]3OC(=O)C(=C)[C@@H]3CC1)=C\CC[C@@]1(C)O[C@@H]21 | 1.53 | 7.95 |  |  | 303

From ChEMBL document CHEMBL3632581, “Dimers of Melampomagnolide B Exhibit Potent Anticancer Activity against Hematological and Solid Tumor Cells” (J Med Chem, 2015)
